Reference: ChEMBL document CHEMBL4270592, “8-Aryl-6-chloro-3-nitro-2-(phenylsulfonylmethyl)imidazo[1,2-a]pyridines as potent antitrypanosomatid molecules bioactivated by type 1 nitroreductases” (Eur J Med Chem, 2018)
pIC50: −log10 of the molar value.

Tests used:
[1] = Selectivity ratio of IC50 for wild type promastigote stage of Leishmania donovani MHOM/SD/62/1S-CL2D LdBOB to substrate activity at recombinant type-1 nitroreductase in promastigote stage of Leishmania donovani MHOM/SD/62/1S-CL2D LdBOB; type: toxicity
Method in brief: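 LdBOB promastigotes grown at 26 °C in modified M199. NTR1- and NTR2-overexpressing lines were kept with 100 µg/mL nourseothricin. Triplicate 10 mL cultures seeded at 5×10^4 parasites/mL with drug for 72 h. Aliquots given 50 µM resazurin, fluorescence (ex 528/em 590 nm) read after 4 h. EC50 from a background-corrected 2-parameter fit; at least two repeats, mean plus SD.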

THP-1 = test: Cytotoxicity against human THP1 cells assessed as reduction in cell viability after 72 hrs by MTT assay; type: cell-based; conditions: thp-1, 72 h
Method in brief: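 THP1 cells in complete RPMI with PMA (final 50 ng/mL) at 10⁶ cells/mL, differentiated 48 h. Compounds in DMSO (final <0.5% v/v) then added for 72 h at 37 °C. MTT (0.5 mg/mL in FCS-free medium) 2 h, formazan dissolved in DMSO, A570 with 630 nm reference. Viability as % of untreated control; CC50 from dose-response curve; doxorubicin positive control.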

Leishmania donovani [2] = test: Antileishmanial activity against wild type promastigote stage of Leishmania donovani MHOM/SD/62/1S-CL2D LdBOB after 72 hrs by resazurin dye based assay; type: functional, organism-based
Method in brief: (§1)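 Clonal L. donovani LdBOB promastigotes grown at 26 °C in modified M199. NTR1 and NTR2 overexpressers kept in nourseothricin 100 µg/mL. Triplicate 10 mL cultures seeded at 5×10^4 parasites/mL with drug for 72 h. Aliquots received 50 µM resazurin, read by fluorescence (ex 528/em 590 nm) after 4 h. Background-corrected 2-parameter fit gave EC50; at least two repeats, mean ± SD.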

[3] = Selectivity index, ratio of CC50 for human HepG2 cells to IC50 for axenic amastigote stage of Leishmania infantum; type: toxicity; conditions: read-out: Ratio CC50/IC50
[4] = Selectivity index, ratio of CC50 for human HepG2 cells to IC50 for trypomastigote stage of Trypanosoma brucei brucei AnTat 1.9; type: toxicity; conditions: read-out: Ratio CC50/IC50
HepG2 = test: Cytotoxicity against human HepG2 cells assessed as reduction in cell viability after 72 hrs by MTT assay; type: cell-based; conditions: hepg2, 72 h
Method in brief: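 HepG2 cells in RPMI with 10% FCS, L-glutamine and penicillin/streptomycin, 37 °C, 6% CO2. After 24 h, compounds in DMSO (final <0.5% v/v) added for 72 h, in duplicate. Precipitate checked, MTT (0.5 mg/mL) 2 h, formazan dissolved in DMSO, A570 with 630 nm reference. Viability as % of untreated control; CC50 from dose-response curve; doxorubicin positive control.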

[5] = Substrate activity at recombinant nitroreductase 2 in promastigote stage of Leishmania donovani MHOM/SD/62/1S-CL2D LdBOB assessed as inhibition of parasite growth after 72 hrs by resazurin dye based assay; method in brief: as §1
[6] = Selectivity index, ratio of CC50 for human HepG2 cells to IC50 for intramacrophage amastigote stage of Leishmania donovani infected in human THP1 cells; type: toxicity, cell-based; conditions: read-out: Ratio CC50/IC50
Leishmania donovani [7] = test: Antileishmanial activity against promastigote stage of Leishmania donovani MHOM/IN/00/DEVI assessed as inhibition of parasite metabolic activity after 72 hrs by MTT assay; type: functional, organism-based
Method in brief: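 MHOM/IN/00/DEVI log-phase promastigotes in Schneider's medium with 20% FCS, 2 mM L-glutamine and antibiotics. Seeded at 10⁶ parasites/mL with compounds in DMSO (final <0.5% v/v), in duplicate, 72 h at 27 °C. MTT added for 4 h, stopped with 50% isopropanol–10% SDS, A570 read. IC50 by nonlinear regression, mean of three independent experiments.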

[8] = system: Trypanosoma brucei brucei; test: Antitrypanosomal activity against trypomastigote stage of Trypanosoma brucei brucei AnTat 1.9 assessed as decrease in parasite viability after 69 hrs by Alamar blue assay; type: functional, organism-based; conditions: AnTat 1.9, 69 h
Method in brief: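 AnTat 1.9 in MEM with Earle's salts plus 0.5 mM mercaptoethanol, 1.5 mM L-cysteine, 0.05 mM bathocuproine sulfate and 20% heat-inactivated horse serum, 37 °C, 5% CO2. Seeded 2000 parasites/100 µL with compounds in DMSO, in duplicate, 69 h, then Alamar Blue for 5 h.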

[9] = Electrochemical behavior of the compound assessed as redox potential corrected toward normal hydrogen electrode by cyclic voltammetry; type: physicochemical
[10] = Substrate activity at recombinant type-1 nitroreductase in promastigote stage of Leishmania donovani MHOM/SD/62/1S-CL2D LdBOB assessed as inhibition of parasite growth after 72 hrs by resazurin dye based assay; method in brief: as §1
Leishmania donovani [11] = test: Antileishmanial activity against intramacrophage amastigote stage of Leishmania donovani infected in human THP1 cells after 120 hrs by Giemsa staining based microscopy; type: functional, organism-based; conditions: THP-1, 120 h
Method in brief: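 THP-1 cells differentiated with PMA (final 50 ng/mL) for 48 h at 37 °C, 6% CO2. Infected 10:1 with L. donovani promastigotes acidified 24 h at 27 °C in Schneider 20% FCS pH 5.4. After 24 h, compounds added in duplicate (DMSO <0.5% v/v) for 120 h.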

Leishmania infantum = test: Antileishmanial activity against axenic amastigote stage of Leishmania infantum assessed as inhibition of parasite metabolic activity after 48 hrs by luciferase reporter gene based luminescence assay; type: functional, organism-based
Method in brief: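 L. infantum promastigotes in log phase switched to RPMI 1640 pH 5.4 for 24 h at 24 °C, then 24 h at 37 °C to give axenic amastigotes. Seeded at 2.106 parasites/mL with compounds in DMSO (final <0.5% v/v), in duplicate, 48 h at 37 °C. Wells checked for precipitate, luciferase luminescence read, IC50 by non-linear regression as mean.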

[12] = Selectivity index, ratio of CC50 for human HepG2 cells to IC50 for promastigote stage of Leishmania donovani MHOM/IN/00/DEVI; type: toxicity; conditions: read-out: Ratio CC50/IC50

In the case of O=[N+]([O-])c1c(CS(=O)(=O)c2ccccc2)nc2c(-c3ccncc3)cc(Cl)cn12, the Ratio IC50 [1] was 20 to 40, the CC50 (THP-1) was > 25000 nM and the pIC50 (Leishmania donovani [2]) was 5.82. For the same compound, the selectivity ratio [3] was > 16.7, the selectivity ratio [4] was > 200 and the CC50 (HepG2) was > 50000 nM. For the same compound, the pIC50 [5] was 5.70, the selectivity ratio [6] was > 21.7 and the pIC50 (Leishmania donovani [7]) was 5.92. For the same compound, the pIC50 [8] was 6.60, the Activity [9] was -0.64 V and the pIC50 [10] was 7.40. For the same compound, the pIC50 (Leishmania donovani [11]) was 5.64, the pIC50 (Leishmania infantum) was 5.52 and the selectivity ratio [12] was > 41.7.

For O=[N+]([O-])c1c(CS(=O)(=O)c2ccccc2)nc2c(-c3cccc(CO)c3)cc(Cl)cn12, the Ratio IC50 [1] was 20 to 40, the CC50 (THP-1) was > 15000 nM and the pIC50 (Leishmania donovani [2]) was 5.85. For the same compound, the selectivity ratio [3] was > 17.9, the selectivity ratio [4] was > 167 and the CC50 (HepG2) was > 25000 nM. For the same compound, the pIC50 [5] was 5.72, the pIC50 (Leishmania donovani [7]) was 5.89 and the pIC50 [8] was 6.82. The Activity [9] was -0.7 V, the pIC50 [10] was 7.15 and the pIC50 (Leishmania donovani [11]) was < 5.00. The selectivity ratio [12] was > 19.2.
